Assay results as given in ChEMBL document CHEMBL5543124, “Lead Compound Development of SRC-3 Inhibitors with Improved Pharmacokinetic Properties and Anticancer Efficacy” (J Med Chem, 2024).
Active and inactive are the calls of the source. The calls are words filed in the database; no cut-off is given here.

Key:
MCF7 = assay: Cytotoxicity against human MCF7 cells assessed as inhibition of cell growth incubated for 72 hrs by MTT assay; assay type: functional, cell-based; settings: MCF7, 72 h
PANC-1 = assay: Cytotoxicity against human PANC-1 cells assessed as inhibition of cell growth incubated for 72 hrs by MTT assay; assay type: functional, cell-based; settings: PANC-1, 72 h
Method in brief: (§1)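 Cells seeded and grown to 70–80% confluence, then exposed for 72 h to a titration series (0.2–1000 nM). Viability read by MTT relative to untreated cells, with 6 replicates per concentration. IC50 fitted with a Hill-slope model.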

MDA-MB-468 = assay: Cytotoxicity against human MDA-MB-468 cells assessed as inhibition of cell growth incubated for 72 hrs by MTT assay; assay type: functional, cell-based; settings: MDA-MB-468, 72 h; method in brief: as §1
BT-474 = assay: Cytotoxicity against human BT-474 cells assessed as inhibition of cell growth incubated for 72 hrs by MTT assay; assay type: functional, cell-based; settings: BT-474, 72 h; method in brief: as §1
LNCaP [1] = assay: Cytotoxicity against human LNCaP cells assessed as inhibition of cell growth incubated for 72 hrs by MTT assay; assay type: functional, cell-based; method in brief: as §1
LNCaP [2] = assay: Antitumor activity against human LNCaP cells xenografted in SCID mouse assessed as reduction in tumor growth at 10 mg/kg,ip administration measured after 1 week; assay type: functional, organism-based; settings: time 1.0 weeks
Method in brief: (§2)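 LNCaP cells (1×10^7) injected subcutaneously on both flanks of male SCID mice. From 4 weeks post-inoculation, 10 mg/kg ip daily for 4 weeks or vehicle (n = 10 vs 11). Caliper tumor size measured weekly (length × width²/2); survival endpoint at tumor diameter 3 cm.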

LNCaP [3] = assay: Antitumor activity against human LNCaP cells xenografted in SCID mouse assessed as reduction in tumor growth at 10 mg/kg,ip administration measured after 4 weeks; assay type: functional; set-up: scale not given: the % may be the effect or the level left
Method in brief: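 Male SCID mice received 1×10^7 LNCaP cells subcutaneously under the back skin on both sides. Daily i.p. dosing at 10 mg/kg or vehicle began 4 weeks after inoculation and ran for 4 weeks. Tumor length and width were measured weekly, and size was calculated as length × width × width/2.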

LNCaP [4] = assay: Antitumor activity against human LNCaP cells xenografted in SCID mouse assessed as increase in mouse survival at 10 mg/kg,ip administration measured after 4 weeks; assay type: functional, organism-based; method in brief: as §2
LNCaP [5] = assay: Antitumor activity against human LNCaP cells xenografted in SCID mouse assessed as reduction in Ki67 expression at 10 mg/kg,ip administration measured after 4 weeks by immunohistochemical analysis; assay type: functional, organism-based
Method in brief: (§3)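 LNCaP subcutaneous xenograft tumors in SCID mice, collected at the end of 4 weeks of 10 mg/kg ip daily dosing or vehicle. IHC for Ki67 and cleaved caspase 3 run on eight tumors from eight mice, at least five fields each; positive cells counted; mean ± SEM reported.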

LNCaP [6] = assay: Antitumor activity against human LNCaP cells xenografted in SCID mouse assessed as increase in cleaved caspase-3 expression at 10 mg/kg,ip administration measured after 4 weeks by immunohistochemical analysis; assay type: functional, organism-based; method in brief: as §3
LNCaP [7] = assay: Antitumor activity against human LNCaP cells xenografted in SCID mouse assessed as increase in positive cells of cleaved caspase-3 at 10 mg/kg,ip administration measured after 4 weeks by immunohistochemical analysis; assay type: functional; method in brief: as §3
LNCaP [8] = assay: Antitumor activity against human LNCaP cells xenografted in SCID mouse assessed as reduction in microvascular density at 10 mg/kg,ip administration measured after 4 weeks by immunohistochemical analysis relative to control; assay type: functional; set-up: scale not given: the % may be the effect or the level left
Method in brief: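 LNCaP xenografts were grown subcutaneously on both flanks of male SCID mice and treated i.p. at 10 mg/kg once daily for 4 weeks, starting 4 weeks after inoculation, with a vehicle control. Tumors were collected at the end of treatment for CD31 immunohistochemistry. Microvascular structures were counted in at least five areas per tumor, using eight tumors from eight mice. Data are mean ± SEM.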

MDA-PCa-118b [9] = assay: Antitumor activity against patient derived MDA-PCa-118b cells xenografted in SCID mouse assessed as reduction in bone metastasis at 10 mg/kg,ip administration measured after 4 weeks by X-ray imaging analysis; assay type: functional, organism-based; settings: Homo sapiens
Method in brief: (§4)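 AR-PDX 118b cells (1×10^5) injected via intra-femoral artery in male SCID mice (8–9 weeks). After 2 weeks, 10 mg/kg/day ip or vehicle for 4 weeks (n = 9/group). X-ray imaging every two weeks. At the end, femurs CT-scanned (5 per group) with 3D-reconstruction tumor size, and H&E histology used for tumor/femur area ratio.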

MDA-PCa-118b [10] = assay: Antitumor activity against patient derived MDA-PCa-118b cells xenografted in SCID mouse assessed as reduction in bone damage at 10 mg/kg,ip administration measured after 4 weeks by X-ray imaging analysis; assay type: functional, organism-based; settings: Homo sapiens; method in brief: as §4
MDA-PCa-118b [11] = assay: Antitumor activity against patient derived MDA-PCa-118b cells xenografted in SCID mouse assessed as reduction in tumor burden in femur at 10 mg/kg,ip administration measured after 4 weeks by CT imaging analysis; assay type: functional, organism-based; settings: Homo sapiens; method in brief: as §4
MDA-PCa-118b [12] = assay: Antitumor activity against patient derived MDA-PCa-118b cells xenografted in SCID mouse assessed as reduction in tumor burden in femur at 10 mg/kg,ip administration measured after 4 weeks by hematoxylin and eosin staining based analysis; assay type: functional, organism-based; settings: Homo sapiens; method in brief: as §4
[13] = Antitumor activity against patient derived MDA-PCa-118b cells xenografted in SCID mouse assessed as reduction in femur volume at 10 mg/kg,ip administration measured after 4 weeks by CT imaging analysis; assay type: functional, Homo sapiens; set-up: scale not given: the % may be the effect or the level left; method in brief: as §4
[14] = Antitumor activity against patient derived MDA-PCa-118b cells xenografted in SCID mouse assessed as reduction in ratio of tumor area to femur area at 10 mg/kg,ip administration measured after 4 weeks by CT imaging analysis; assay type: functional, Homo sapiens; set-up: scale not given: the % may be the effect or the level left; method in brief: as §4

SMILES: C/C(=N\N=c1/[nH]c2cc(F)c(F)cc2n1C)c1ncccn1
- IC50 (MCF7): 3.3 nM
- IC50 (PANC-1): 8 nM
- IC50 (MDA-MB-468): 32 nM
- IC50 (BT-474): 1 nM
- IC50 (LNCaP [1]): 11 nM
- Activity (LNCaP [2]): Active
- Activity (LNCaP [3]): >65%
- Activity (LNCaP [4]): Active
- Activity (LNCaP [5]): Active
- Activity (LNCaP [6]): Active
- Activity (LNCaP [7]): 10%
- Activity (LNCaP [8]): >50%
- Activity (MDA-PCa-118b [9]): Active
- Activity (MDA-PCa-118b [10]): Active
- Activity (MDA-PCa-118b [11]): Active
- Activity (MDA-PCa-118b [12]): Active
- Activity [13]: >55%
- Activity [14]: >50%
